Entries after “also recorded” stand apart in the source; their conditions may differ.
Tests used:
GGDPS [1] = target: T1, GGDPS (Homo sapiens, UniProt O95749); settings: cited from earlier work
T1 sequence (O95749 1-300): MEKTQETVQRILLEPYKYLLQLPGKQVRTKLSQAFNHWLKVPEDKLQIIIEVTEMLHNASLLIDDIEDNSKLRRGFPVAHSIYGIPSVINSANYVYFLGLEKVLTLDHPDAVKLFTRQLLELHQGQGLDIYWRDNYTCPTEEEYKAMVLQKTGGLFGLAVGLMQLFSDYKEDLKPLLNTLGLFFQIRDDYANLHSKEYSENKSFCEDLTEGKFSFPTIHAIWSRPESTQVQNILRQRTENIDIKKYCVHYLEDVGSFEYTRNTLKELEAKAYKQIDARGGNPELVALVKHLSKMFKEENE

GGTase II [2] = target: T2, GGTase II (Rattus norvegicus, UniProt Q08602+Q08603); assay: GGTase II enzyme assay; type: biochemical; settings: for inhibitory activity against GGTase II: at concentrations up to 1 mM
T2 sequence (Q08602 1-567): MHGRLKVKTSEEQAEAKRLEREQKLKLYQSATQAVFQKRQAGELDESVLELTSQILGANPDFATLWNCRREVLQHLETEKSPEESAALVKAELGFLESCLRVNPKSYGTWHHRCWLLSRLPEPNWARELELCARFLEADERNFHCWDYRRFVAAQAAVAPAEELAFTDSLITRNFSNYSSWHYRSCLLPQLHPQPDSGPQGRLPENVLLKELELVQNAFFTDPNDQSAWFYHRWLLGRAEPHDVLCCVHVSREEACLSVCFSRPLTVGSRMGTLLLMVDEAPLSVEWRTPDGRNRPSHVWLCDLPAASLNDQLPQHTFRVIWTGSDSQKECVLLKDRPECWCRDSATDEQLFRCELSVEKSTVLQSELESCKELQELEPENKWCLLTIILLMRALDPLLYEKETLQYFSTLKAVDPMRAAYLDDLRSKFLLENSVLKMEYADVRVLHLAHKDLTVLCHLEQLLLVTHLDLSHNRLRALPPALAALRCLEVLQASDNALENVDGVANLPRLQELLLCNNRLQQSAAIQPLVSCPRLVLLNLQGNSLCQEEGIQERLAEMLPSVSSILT
T2 sequence (Q08603 1-331): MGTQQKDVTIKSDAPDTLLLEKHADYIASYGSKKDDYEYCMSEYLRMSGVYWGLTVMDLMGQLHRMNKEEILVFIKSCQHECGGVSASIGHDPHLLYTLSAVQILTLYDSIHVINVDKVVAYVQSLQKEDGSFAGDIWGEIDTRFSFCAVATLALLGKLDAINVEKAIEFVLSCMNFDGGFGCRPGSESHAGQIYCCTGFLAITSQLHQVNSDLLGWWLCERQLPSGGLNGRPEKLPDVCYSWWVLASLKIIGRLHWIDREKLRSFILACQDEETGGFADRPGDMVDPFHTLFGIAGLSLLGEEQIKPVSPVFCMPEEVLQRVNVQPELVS
Method in brief: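 Reaction mix: 30 nM recombinant GGTase II, 2 µM His-tagged Rab1A (E. coli-expressed, Ni-NTA purified) and 1 µM REP-2 in 50 mM sodium HEPES, 5 mM MgCl₂, 1 mM DTT, 1 mM NP-40, ±test compound. Started with 5 µM [³H]-GGPP, 20 min at 37 °C, stopped with 10% HCl/EtOH. P-81 filters were EtOH-washed and scintillation-counted. IC50 came from concentration-response curves.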

[3] = tested on: Rap1a geranylgeranylation in RPMI-8226 cells; assay: Immunoblot of unmodified Rap1a in RPMI-8226 cells; type: cell-based, human; settings: 48 hours; for disruption of Rap1a geranylgeranylation (accumulation of unmodified Rap1a): 10 µM, Figure 3A; for concentration at which unmodified Rap1a is observed: tested at 0.1, 1, 10 µM
Method in brief: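 Whole-cell lysates were made in RIPA buffer with protease/phosphatase inhibitors, BCA-normalised, and run on SDS-PAGE/PVDF immunoblot. The antibody recognises only unmodified Rap1a; β-tubulin was the loading control; detection was HRP/ECL. Gels represent two independent experiments.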

[4] = tested on: Rab6 geranylgeranylation in RPMI-8226 cells; type: cell-based, human; settings: 10 µM, 48 hours, Figure 3A
Method in brief: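 Triton X-114 lysis gave aqueous (cytosolic) and detergent (membrane) fractions. Equal protein (BCA) was run on SDS-PAGE and blotted to PVDF for Rab6 with HRP/ECL detection. Loading controls were β-tubulin (aqueous) and calnexin (detergent). Gels represent two independent experiments.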

GGDPS [5] = target: T1, GGDPS; assay: GGDPS enzyme assay; type: biochemical; settings: in vitro enzyme assay
[6] = tested on: monoclonal protein trafficking in RPMI-8226 cells; assay: Monoclonal protein quantitation; type: cell-based, human; settings: 10 µM, 48 hours, Figure 5
Method in brief: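 Cells were lysed in RIPA with protease/phosphatase inhibitors and protein measured by BCA. Intracellular lambda light chain was quantified by human lambda light chain ELISA. Results are % untreated control, mean ± SD, n=3, unpaired two-tailed t-test (α 0.05).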

[7] = tested on: intracellular FPP levels in RPMI-8226 cells; assay: Measurement of intracellular FPP levels in RPMI-8226 cells; type: cell-based, human; settings: 1 µM, 24 hours, Figure 4
Method in brief: (§1)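 Isoprenoid pyrophosphates were extracted in butanol/75mM ammonium hydroxide/ethanol (1:1.25:2.75) and dried under nitrogen. FPP was coupled to fluorescent GCVLS by FTase and GGPP to GCVLL by GGTase I. Peptides were quantified by reversed-phase HPLC-fluorescence. Results are % untreated control, mean ± SD, n=2, unpaired two-tailed t-test.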

[8] = tested on: intracellular GGPP levels in RPMI-8226 cells; assay: Measurement of intracellular GGPP levels in RPMI-8226 cells; type: cell-based, human; settings: 1 µM, 24 hours, Figure 4
Method in brief: as §1

GGTase II [9] = target: T2, GGTase II; settings: ref our prior studies; cited from earlier work
FTase = FTase (Rattus norvegicus, UniProt Q02293+Q04631); assay: FTase enzyme assay; type: biochemical
Method in brief: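 Ran 1 h at 30 °C, then ice and acetonitrile/5% HCl stop. Centrifuged supernatant went to HPLC with fluorescence detection of prenylated peptide. IC50 came from concentration-response curves.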

Compound | IC50 (GGTase II [2]) [µM] | inhibitory activity against GGTase II (GGTase II [2]) | disruption of Rap1a geranylgeranylation (accumulation of unmodified Rap1a) [3] | disruption of Rab6 geranylgeranylation (Rab6 in aqueous fraction) [4] | effect on intracellular lambda light chain levels [6] | further results
2E,6Z-farnesylbisphosphonate [Compound 22] |  |  |  |  |  | fold less potent GGDPS inhibitor than the 2E,6E-isomer (GGDPS [1]; farnesyl bisphosphonate isomers): approximately 6 fold
CC(C)=CCC[C@@]1(C)O[C@@H]1Cn1cc(CC(P(=O)([O-])[O-])P(=O)([O-])[O-])nn1.[Na+].[Na+].[Na+].[Na+] (racemic) [Compound 12, Sodium (E)-(2-(1-((3-methyl-3-(4-methylpent-3-en-1-yl)oxiran-2-yl)methyl)-1H-1,2,3-triazol-4-yl)ethane-1,1-diyl)bis(phosphonate)] | > 1000 | neither of the individual olefin isomers (11 or 19) nor the related epoxides (12 or 20) displayed inhibitory activity | neither of the epoxide derivatives (12 and 20) displayed activity in this assay | neither of the epoxide derivatives (12 and 20) displayed activity in this assay |  | 
CC(C)=CCC[C@]1(C)O[C@@H]1Cn1cc(CC(P(=O)([O-])[O-])P(=O)([O-])[O-])nn1.[Na+].[Na+].[Na+].[Na+] (racemic) [Compound 20, Sodium (Z)-(2-(1-((3-methyl-3-(4-methylpent-3-en-1-yl)oxiran-2-yl)methyl)-1H-1,2,3-triazol-4-yl)ethane-1,1-diyl)bis(phosphonate)] | > 1000 | neither of the individual olefin isomers (11 or 19) nor the related epoxides (12 or 20) displayed inhibitory activity | neither of the epoxide derivatives (12 and 20) displayed activity in this assay | neither of the epoxide derivatives (12 and 20) displayed activity in this assay |  | GGDPS activity, comparison in words (GGDPS [5]): reduces the activity against GGDPS to a level comparable to the geranyl triazole
CC(C)=CCCC(C)=CCn1cc(CC(P(=O)([O-])[O-])P(=O)([O-])[O-])nn1.[Na+].[Na+].[Na+].[Na+] [Compound 1] | > 1000 |  | A similar pattern was displayed | A similar pattern was displayed | induces an accumulation of intracellular lambda light chain equivalent to that induced by the positive control DGBP | effect on intracellular FPP levels [7]: increased FPP levels; effect on intracellular GGPP levels [8]: decreased GGPP levels; inhibition of GGTase II (GGTase II [9]): does not inhibit GGTase II
CC(C)=CCC/C(C)=C/Cn1cc(CC(P(=O)([O-])[O-])P(=O)([O-])[O-])nn1.[Na+].[Na+].[Na+].[Na+] [Compound 11, Sodium (E)-(2-(1-(3,7-dimethylocta-2,6-dien-1-yl)-1H-1,2,3-triazol-4-yl)ethane-1,1-diyl)bis(phosphonate)] | > 1000 | neither of the individual olefin isomers (11 or 19) nor the related epoxides (12 or 20) displayed inhibitory activity | only weakly disrupted Rap1a geranylgeranylation |  | has no effect on intracellular light chain levels | IC50 (FTase): > 500 µM; disruption of Rap1a geranylgeranylation at 10 µM ([3]; Figure 3B): only weakly disrupted Rap1a geranylgeranylation
CC(C)=CCC/C(C)=C\Cn1cc(CC(P(=O)([O-])[O-])P(=O)([O-])[O-])nn1.[Na+].[Na+].[Na+].[Na+] [Compound 19, Sodium (Z)-(2-(1-(3,7-dimethylocta-2,6-dien-1-yl)-1H-1,2,3-triazol-4-yl)ethane-1,1-diyl)bis(phosphonate)] | > 1000 | neither of the individual olefin isomers (11 or 19) nor the related epoxides (12 or 20) displayed inhibitory activity | effectively disrupted both Rap1a and Rab6 geranylation | effectively disrupted both Rap1a and Rab6 geranylation | This activity is a consequence of the neryl triazole 19; also recorded: disrupts monoclonal protein trafficking | GGDPS activity, comparison in words (GGDPS [5]): slightly less potent; effect on intracellular FPP levels [7]: increased FPP levels; also recorded: increases intracellular FPP levels; effect on intracellular GGPP levels [8]: even more potently decreased GGPP levels; also recorded: depletes cells of GGPP; concentration at which unmodified Rap1a is observed ([3]; Figure 3B): 1 µM
CC(C)=CCC/C(C)=C/CC/C(C)=C/CC(P(=O)(O)O)P(=O)(O)O [Compound 21, 2E,6E-farnesyl bisphosphonate] |  |  |  |  |  | fold more potent than the 2E,6Z-isomer 22 (GGDPS [1]; ref earlier studies): about 6 fold
CC(C)=CCC/C(C)=C/CC(C/C=C(\C)CCC=C(C)C)(P(=O)(O)O)P(=O)(O)O [DGBP, digeranyl bisphosphonate, reference compound] |  |  | accumulation of unmodified Rap1a and Rab6 | accumulation of unmodified Rap1a and Rab6 | accumulation of intracellular lambda light chain | mode of GGDPS inhibition (GGDPS [1]): competitive with respect to FPP as opposed to IPP; concentration at which unmodified Rap1a is observed ([3]; Figure 3B): 10 µM
CC(C)=CCC/C(C)=C\CC(C/C=C(/C)CCC=C(C)C)(P(=O)(O)O)P(=O)(O)O [dineryl bisphosphonate] |  |  |  |  |  | fold less potent GGDPS inhibitor than DGBP (GGDPS [1]): approximately 14 fold
CC(C)=CCCC(C)=CCC(P(=O)(O)O)P(=O)(O)O [geranyl bisphosphonate] |  |  |  |  |  | potency relative to the corresponding neryl bisphosphonate (GGDPS [1]; monoalkyl series): at least one order of magnitude more potent
CC(C)=CCCC(C)=CCC(CC=C(C)CCC=C(C)C)(P(=O)(O)O)P(=O)(O)O [geranyl/neryl] |  |  |  |  |  | fold less potent GGDPS inhibitor than DGBP (GGDPS [1]): approximately 14 fold

From article PMC4067939 (Bioorganic & medicinal chemistry, 2014)
